Kir21 inh = inhibitors of mouse Kir2.1 inward-rectifier potassium channel | B-score at 10 µM | 310,000 tested, 0.85% active | AID 1672 | P35561 | HEK293-Kir2.1, FluxOR thallium flux fluorescence; hits give low values;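 active = fluorescence ratio B-score at or below minus 3 SD of library scores, with starting-brightness B-score within 2 SD, cut at about -4.2 in these data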;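 also: channel flux triggered by added potassium and thallium sulfate stimulus; B-score of peak minus minimum fluorescence over baseline after thallium stimulus; more negative B-score means stronger Kir2.1 block with less thallium influx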
Target sequence (P35561 whole entry, looked up): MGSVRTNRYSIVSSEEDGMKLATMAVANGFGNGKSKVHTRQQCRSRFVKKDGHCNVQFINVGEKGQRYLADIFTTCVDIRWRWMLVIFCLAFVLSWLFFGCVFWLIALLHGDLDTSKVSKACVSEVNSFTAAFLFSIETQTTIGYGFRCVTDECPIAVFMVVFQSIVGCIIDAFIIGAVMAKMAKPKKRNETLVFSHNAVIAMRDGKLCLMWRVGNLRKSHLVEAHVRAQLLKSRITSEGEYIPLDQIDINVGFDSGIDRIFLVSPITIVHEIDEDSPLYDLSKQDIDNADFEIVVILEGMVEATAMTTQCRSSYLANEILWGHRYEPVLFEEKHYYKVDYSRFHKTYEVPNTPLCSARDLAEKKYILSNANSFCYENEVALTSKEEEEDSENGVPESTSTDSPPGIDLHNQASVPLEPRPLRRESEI
RGS4 block = human RGS4 inhibition; B-score at 10 µM; 310,000 tested, 0.45% active; HEK293 M3R/RGS4 inducible, Fluo-4 calcium flux; hits give high values; triggered by carbachol at its EC20;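 active = B-score, a plate-corrected calcium signal, over three deviations above library mean, with baseline fluorescence within five deviations of library mean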;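 also: RGS4 expression induced by doxycycline in cells with stable M3 receptor; B-score is computed from the integrated fluorescence ratio over baseline after carbachol; higher B-score means a larger calcium signal and so more RGS4 inhibition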
MrgX1 ag = human MrgX1 receptor agonism, primary screen; B-score at 10 µM; 310,000 tested, 0.44% active; MrgX1-HEK293 cells, Fluo-4 calcium fluorescence, agonist mode; hits give high values; Q96LB2; AID 588627;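 active = calcium response B-score plate-corrected fluorescence ratio at least 3 library SD, with starting fluorescence B-score inside 5 SD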
Target sequence (Q96LB2 whole entry, looked up): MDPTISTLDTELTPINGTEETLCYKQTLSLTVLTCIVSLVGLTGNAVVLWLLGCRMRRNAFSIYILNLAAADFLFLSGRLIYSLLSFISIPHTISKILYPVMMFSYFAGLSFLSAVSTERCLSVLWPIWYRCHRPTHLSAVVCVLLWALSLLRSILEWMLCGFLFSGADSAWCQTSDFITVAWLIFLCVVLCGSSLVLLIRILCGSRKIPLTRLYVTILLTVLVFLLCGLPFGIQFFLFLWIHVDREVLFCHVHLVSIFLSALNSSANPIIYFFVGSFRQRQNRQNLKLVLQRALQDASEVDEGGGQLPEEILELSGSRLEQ
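Test system: HEK293 cells stably expressing human MrgX1 receptor; amount: 15,000 cells per well; doses: compound delivered in addition one of three; times: overnight plating before 1 h dye loading; detection: Fluo-4 NW calcium-flux fluorescence, kinetic read; read-out basis: B-scored fluorescence response ratio; controls: positive and negative controls per plate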
MrgX1 allo act = human MrgX1 positive allosteric modulation, primary screen | 310,000 tested, 0.63% active | MrgX1-HEK293, Fluo-4 calcium flux, FDSS; hits give high values | Q96LB2 | B-score at 10 µM | AID 588675;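 active = plate-corrected calcium response at least 3 library SD above typical, normal starting fluorescence, not activating the receptor alone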;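 also: compound read alongside a low EC10 to EC30 dose of BAM8-22 agonist; peak minus trough fluorescence over baseline measured at the second addition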
RGS4 act = potentiators or activators of RGS4. HEK293 M3R/inducible RGS4, carbachol calcium flux Fluo4; hits give low values. B-score at 10 µM. 310,000 tested, 0.92% active;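 active = B-score of the integrated calcium signal more than 4 SD below the library mean, with starting fluorescence not abnormally high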;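 also: negative B-score means reduced calcium response which marks RGS4 activation or potentiation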
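System: HEK293 FlpIn-TREx cells, stable M3R, doxycycline-inducible RGS4. Timing: overnight RGS4 induction, 30 min dye load 37 °C, 20 min compound RT. Also added: carbachol, ECmax concentration. Measured by: Fluo4 fluorescence kinetic imaging of calcium. Evaluation: integrated calcium ratio converted to B score.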
MrgX1 antagonist = antagonists of human MrgX1 receptor; Q96LB2; MRGX1-HEK293 calcium flux, Fluo-4, BAM8-22 antagonism; hits give low values; B-score at 10 µM; 310,000 tested, 1.3% active;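 active = calcium-response B-score plate-corrected more than 3 library SD below zero, starting fluorescence within 5 deviations, no agonist response on first addition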;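 also: peak minus trough fluorescence over baseline after final BAM8-22 challenge near maximal dose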
MrgX1 PAM conf = human MrgX1 positive allosteric modulation, re-confirmation; MrgX1-HEK293, Fluo-4 calcium fluorescence, FDSS; activation (ratio percentage), % at 10 µM; 1,200 tested, 13% active; shares compounds with MrgX1 allo act;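 active = ratio at least 3 SD above the weak peptide control, stable starting fluorescence, no direct agonism earlier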;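 also: compound followed by low BAM8-22 agonist challenge near EC20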
MrgX1 ant reconf = human MrgX1 receptor antagonism, re-confirmation screen. shares compounds with MrgX1 antagonist. MrgX1-HEK293, BAM8-22 calcium flux, Fluo-4; hits give low values. remaining BAM8-22 calcium response % of control (hits give low values), % at 10 µM. 2,300 tested, 19% active;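 active = remaining agonist calcium response no higher than 100% minus 3 SD of agonist-only control wells, with starting fluorescence near control levels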;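 also: agonist BAM8-22 given at a near maximal EC90 to ECmax level; peak minus minimum fluorescence divided by baseline after agonist addition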
HEK293 Ca flux = MrgX1 antagonist counter-screen hit in parental HEK293 cells | 4,000 tested, 2% active | shares compounds with MrgX1 antagonist | fluorescence ratio F(max-min)/F0 at 10 µM | Fluo-4 calcium fluorescence, FDSS;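 active = duplicate-averaged calcium fluorescence ratio at least three times the standard deviation of buffer wells, a nonspecific response in parental cells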
HEK293 Ca counter = counter-screen for MrgX1 allosteric activators: effect in parental HEK293 cells. 4,000 tested, 0.4% active. fluorescence ratio F(max-min)/F0 at 10 µM. shares compounds with MrgX1 antagonist. parental HEK293 calcium flux, Fluo-4 fluorescence ratio; hits give high values;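 active = calcium fluorescence ratio, averaged over duplicates, at least 3 SD of the buffer-well ratio, meaning a nonspecific response in receptor-free cells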;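 also: untransfected parental HEK293 lacking MrgX1 used as counterscreen for MrgX1 allosteric activators; fluorescence change taken during the second addition on a kinetic imager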
HEK293 Ca cntr2 = activity in parental HEK293 cells lacking MrgX1 receptor; shares compounds with MrgX1 antagonist; Fluo-4 calcium fluorescence (FDSS); hits give high values; fluorescence ratio F(max-min)/F0 at 10 µM; 4,000 tested, 8.7% active; AID 624115;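 active = calcium fluorescence ratio at least three times the spread of buffer wells, meaning a non-specific response in parental cells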
A number is an active result; - = inactive; . = no result given. Sampled rows, rich in hits. Any-hit rate of the full collection: about 4.1%.

SMILES | Kir21 inh | RGS4 block | MrgX1 ag | MrgX1 allo act | RGS4 act | MrgX1 antagonist | MrgX1 PAM conf | HEK293 Ca flux | HEK293 Ca counter | HEK293 Ca cntr2 | others
COc1ccc(C2C(C#N)=C(N)OC(C(C)(C)C)=C2C#N)cc1OC (centres undefined) | - | - | - | - | - | - | . | . | . | .
CCOc1ccc(N=C2NC(=O)C(CC(=O)Nc3ccc(OC)cc3)S2)cc1 (centres undefined) | - | - | - | - | - | - | . | . | . | .
COc1ccc(CNC(=O)CN(C)S(=O)(=O)c2ccc(Cl)cc2)cc1 | - | - | - | - | - | - | . | . | . | .
CN(C(=O)c1cccc(Cl)c1)C1CCCN(Cc2ccccc2F)C1 (centres undefined) | - | - | - | - | - | - | . | . | . | .
O=S(=O)(Nc1nc2ccccc2s1)c1ccc(Cl)s1 | - | - | - | 9.12 | - | -5.31 | - | - | - | - | MrgX1 ant reconf=-
O=C(c1cc(-c2cccc(Cl)c2)on1)N1CCCCCC1 | - | - | - | 12 | - | - | - | - | - | -
COc1ccc(CC(=O)NNC(=O)CCc2ccccc2)cc1 | - | - | - | - | - | - | . | . | . | .
O=C1C2CC=C(Cl)CC2C(=O)N1CCCCCCN1C(=O)C2CC=C(Cl)CC2C1=O (centres undefined) | - | - | - | 6.5 | - | - | - | - | - | -
CCCN1CCC2(CC1)NC(C(=O)O)Cc1c2[nH]c2ccccc12 (centres undefined) | - | - | - | - | - | - | . | . | . | .
CC(C)c1ccc2c(c1)[C@H]1OCC[C@H]1[C@@H](c1cccs1)N2 | - | - | - | 8.3 | - | - | 3.3% | - | - | -
COCc1cc(SC2CCCCC2)nc(C)n1 | - | - | - | 14.7 | - | - | - | - | - | -
COC(=O)C1Cc2ccccc2CN1C(=O)CCl (centres undefined) | - | - | - | 8.1 | - | - | - | - | - | -
O=C(COc1ccccc1F)NC12CC3CC(CC(C3)C1)C2 | - | - | - | 6.55 | - | - | - | - | - | -
CCCCCCn1c(N2CCCC2)nc2c1c(=O)n(C)c(=O)n2C | - | - | - | 7.7 | - | - | - | - | - | -
CN(C)c1nc(N)nc(N(c2ccccc2)c2ccccc2)n1 | - | - | - | 7.44 | - | - | - | - | - | -
COc1ccc(NC(=O)COc2ccc(S(=O)(=O)N3CCOCC3)cc2C)cc1OC | - | - | - | - | - | - | . | . | . | .
CC(=O)NNC(=O)c1[nH]c2ccc(Cl)cc2c1-c1ccccc1 | - | - | - | - | - | - | . | . | . | .
CC(C)CNC(=S)NNC(=O)c1csc2c1CCC(C)C2 (centres undefined) | - | - | - | - | - | - | . | . | . | .
O=C(Nc1ccccc1F)Nc1ccccc1F | - | - | - | 7.2 | - | - | - | - | - | -
CCOC(=O)N1CCN(C(=S)Nc2cc(S(=O)(=O)N3CCOCC3)ccc2Cl)CC1 | - | - | - | 9.23 | - | - | - | - | - | -
CCOC(=O)c1c(-c2ccc(C)s2)csc1N | - | - | - | 9.1 | - | - | - | - | - | -
O=C(CSc1nc2c(sc3ccccc32)c(=O)n1-c1ccccc1)NCc1ccco1 | - | - | - | - | - | - | . | . | . | .
C#CC(CC)(CC)NC(=S)Nc1cccc(C(C)=O)c1 | - | - | - | 8.34 | - | - | - | - | - | -
COc1cc(NC(=O)C2CC(=O)N(CCc3ccc(F)cc3)C2)cc(OC)c1OC (centres undefined) | - | - | - | - | - | - | . | . | . | .
Cc1nn(C)c(Nc2ccc(Br)cc2)c1Br | - | - | - | 8.2 | - | - | - | - | - | -
SMILES | Kir21 inh | RGS4 block | MrgX1 ag | MrgX1 allo act | RGS4 act | MrgX1 antagonist | MrgX1 PAM conf | HEK293 Ca flux | HEK293 Ca counter | HEK293 Ca cntr2 | others
C/C(=N\NC(=O)c1ccccc1F)c1ccc(C#N)cc1 | - | - | - | - | - | - | . | . | . | .
CC1CC(C)CN(C2CCCCC2NS(=O)(=O)c2ccc(Cl)cc2)C1 (centres undefined) | - | - | - | 8.2 | - | - | - | - | - | -
CCOc1ccc(OCC(=O)OCC(=O)NNC(=O)c2ccc([N+](=O)[O-])cc2)cc1 | - | - | - | - | - | - | . | . | . | .
c1ccc(-c2noc(-c3cccc4ccccc34)n2)nc1 | - | - | - | 8.4 | - | - | - | 0.53 | - | -
O=C1/C(=C/c2ccc(O)cc2)COc2ccccc21 | - | - | - | - | - | - | . | . | . | .
COc1cc2c(cc1OC)CN(C(=S)Nc1ccccc1)CC2 | - | - | - | - | - | - | . | . | . | .
O=C(COC(=O)Cc1ccc(Cl)cc1)Nc1ccc(OC(F)F)cc1 | - | - | - | - | - | - | . | . | . | .
Cc1nc2ccccc2c2c1CC(C)S2 (centres undefined) | - | - | - | - | - | - | . | . | . | .
CC(=O)OC(C(=O)NCc1ccco1)c1cccnc1 (centres undefined) | - | - | - | - | - | - | . | . | . | .
Cc1ccc(-c2csc3ncnc(NCCC(=O)O)c23)cc1C | - | - | - | 6.73 | - | - | - | - | - | -
c1ccc(-c2nc3nc4ccccc4nc3n2CC2CCCO2)cc1 (centres undefined) | - | - | - | 7 | - | - | - | - | - | -
COc1ccc(N2C(=O)C3CCCN3C2=O)cc1 (centres undefined) | - | - | - | 10 | - | - | - | - | - | -
Cc1ccc2nc(Nc3nc(CSc4nc5ccccc5s4)cc(=O)[nH]3)nc(C)c2c1 | - | - | - | - | - | - | . | . | . | .
O=C(Nc1ccc(Cl)c(Cl)c1)c1ccccc1 | . | . | - | 8 | . | - | - | - | - | -
COc1ccc(CC(=O)Nc2nc3ccccc3[nH]2)cc1 | - | - | - | - | - | - | . | . | . | .
O=C(NC(=S)NC1CCCCC1)c1ccc(F)cc1 | - | - | - | 7.01 | - | - | - | - | - | -
N#C/C(=C/c1ccc(C(=O)O)cc1)C(=O)Nc1ccccc1 | - | - | - | - | - | - | . | . | . | .
COc1ccc(CCNC(=O)CNC(=O)c2ccccc2Br)cc1OC | - | - | - | - | - | - | . | . | . | .
CN(C)CCCN(C(=O)c1ccc(S(=O)(=O)N(C)C2CCCCC2)cc1)c1nc2ccc(F)cc2s1 | - | - | - | - | - | - | . | . | . | .
